Experimental data from article PMC11843914 (RSC Advances, 2025).

Assays:
Assay type in all cases: cell-based
[1] = tested on: MCF-7 (breast cancer); experiment: MTT cell viability assay, MCF-7; details: Homo sapiens; for cytotoxicity at 100 µM: MCF7, read-out: Cytotoxicity %, MCF-7; for IC50: MCF7, 48 h, read-out: IC50 values, MCF-7
Procedure, shortened: (§1)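 MTT viability assay on human cell lines: MCF-7, HCT-116, PC3 and normal BJ-1. Test compounds were first screened at 100 μM. IC50 values came from a concentration series of 100 μM down to 12.5 μM.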

[2] = tested on: HCT-116 (colon cancer); experiment: MTT cell viability assay, HCT-116; details: Homo sapiens; for cytotoxicity at 100 µM: HCT-116, read-out: Cytotoxicity %, HCT-116; for IC50: HCT-116, 48 h, read-out: IC50 values, HCT-116
Procedure, shortened: as §1

[3] = tested on: PC3 (prostate cancer); experiment: MTT cell viability assay, PC3; details: Homo sapiens; for cytotoxicity at 100 µM: read-out: Cytotoxicity %, PC3; for IC50: 48 h, read-out: IC50 values, PC3
Procedure, shortened: as §1

IC50 [1] | IC50 [2] | IC50 [3] | SMILES | cytotoxicity at 100 µM [1] | cytotoxicity at 100 µM [2] | cytotoxicity at 100 µM [3]
– | – | – | CCS(=O)(=O)Oc1ccc(C=NNC(=O)c2nc3ccccc3s2)cc1 [6g, 4-((2-(Benzo[d]thiazole-2-carbonyl)hydrazono)methyl)phenyl ethanesulfonate] | 62.3% | 68.6% | 74.8%
78.4 ± 4.2 µM | 29.2 ± 1.7 µM | > 200 µM | O=c1[nH]cc(F)c(=O)[nH]1 [5-FU, 5-fluorouracil, reference compound] | – | – | –
– | – | – | CCS(=O)(=O)Oc1ccc(C=NNC(=O)c2nc3ccccc3s2)cc1OC [6h, 4-((2-(Benzo[d]thiazole-2-carbonyl)hydrazono)methyl)-2-methoxyphenyl ethanesulfonate] | – | 55.2% | 63.4%
– | – | – | CS(=O)(=O)Oc1ccc(C=NNC(=O)c2nc3ccccc3s2)cc1 [6d, 4-((2-(Benzo[d]thiazole-2-carbonyl)hydrazono)methyl)phenyl methanesulfonate] | 62.5% | 66.7% | 66.5%
– | – | – | COc1ccc(C=NNC(=O)c2nc3ccccc3s2)cc1OS(C)(=O)=O [6f, 5-((2-(Benzo[d]thiazole-2-carbonyl)hydrazono)methyl)-2-methoxyphenyl methanesulfonate] | – | 62.8% | –
– | – | – | CCCS(=O)(=O)Oc1ccc(C=NNC(=O)c2nc3ccccc3s2)cc1 [6j, 4-((2-(Benzo[d]thiazole-2-carbonyl)hydrazono)methyl)phenyl propane-1-sulfonate] | – | 68.5% | 62.3%
– | 102 ± 2.1 µM | – | O=C(NN=Cc1ccc(O)cc1)c1nc2ccccc2s1 [6a, N′-(4-Hydroxybenzylidene)benzo[d]thiazole-2-carbohydrazide] | – | – | –
80.9 ± 3.7 µM | – | – | COc1ccc(C=NNC(=O)c2nc3ccccc3s2)cc1O [6c, N'-(3-Hydroxy-4-methoxybenzylidene)benzo[d]thiazole-2-carbohydrazide] | 58.1% | – | –
– | 81.4 ± 1.9 µM | 90.6 ± 2.7 µM | COc1cc(C=NNC(=O)c2nc3ccccc3s2)ccc1OS(C)(=O)=O [6e, 4-((2-(Benzo[d]thiazole-2-carbonyl)hydrazono)methyl)-2-methoxyphenyl methanesulfonate] | – | 61.1% | 60.8%
– | – | – | CCCS(=O)(=O)Oc1ccc(C=NNC(=O)c2nc3ccccc3s2)cc1OC [6k, 4-((2-(Benzo[d]thiazole-2-carbonyl)hydrazono)methyl)-2-methoxyphenyl propane-1-sulfonate] | 59.6% | 77.2% | 64.6%
